# Data as given in ChEMBL document CHEMBL1811814, “Synthesis and evaluation of indole, pyrazole, chromone and pyrimidine based conjugates for tumor growth inhibitory activities--development of highly efficacious cytotoxic agents” (Eur J Med Chem, 2010).
# How the values were obtained:
# Assay type in all cases: functional
# Parameters in all cases: scale not given: the % may be the effect or the level left
# HL-60(TB) = assay: Growth inhibition of human HL-60(TB) cells assessed tumor cell growth at 10^-5 M
# Summary of the method: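 HL-60(TB), part of the 60-line panel, tested at a single concentration of 10^-5 M. The read-out is percent tumor cell growth relative to untreated growth.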
# K562 = assay: Growth inhibition of human K562 cells assessed tumor cell growth at 10^-5 M
# Summary of the method: (§1)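 NCI 60-human-tumor-cell-line panel screen. Each compound was tested at a single concentration of 10^-5 M, and percent growth of tumor cells was recorded for each cell line. Growth inhibition was expressed from these percent-growth values.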
# MOLT-4 = assay: Growth inhibition of human MOLT4 cells assessed tumor cell growth at 10^-5 M; summary of the method: as §1
# [1] = Growth inhibition of human […] cells assessed tumor cell growth at 10^-5 M; summary of the method: as §1
# SR = assay: Growth inhibition of human SR cells assessed tumor cell growth at 10^-5 M
# Summary of the method: (§2)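 Single-dose screen at 10^-5 M across the 60 human tumor cell line panel, run to NCI standards. The value is the percent growth of each cell line in the presence of compound. Compounds active at this dose moved on to five-concentration testing (10^-4 to 10^-8 M).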
# A549 = assay: Growth inhibition of human A549 cells assessed tumor cell growth at 10^-5 M; summary of the method: as §1
# EKVX = assay: Growth inhibition of human EKVX cells assessed tumor cell growth at 10^-5 M; summary of the method: as §1
# HOP-62 = assay: Growth inhibition of human HOP62 cells assessed tumor cell growth at 10^-5 M; summary of the method: as §1
# NCI-H226 = assay: Growth inhibition of human NCI-H226 cells assessed tumor cell growth at 10^-5 M; summary of the method: as §1
# NCI-H23 = assay: Growth inhibition of human NCI-H23 cells assessed tumor cell growth at 10^-5 M; summary of the method: as §1
# NCI-H322M = assay: Growth inhibition of human NCI-H322M cells assessed tumor cell growth at 10^-5 M; summary of the method: as §1
# NCI-H460 = assay: Growth inhibition of human NCI-H460 cells assessed tumor cell growth at 10^-5 M; summary of the method: as §1
# NCI-H522 = assay: Growth inhibition of human NCI-H522 cells assessed tumor cell growth at 10^-5 M; summary of the method: as §1
# COLO 205 = assay: Growth inhibition of human COLO205 cells assessed tumor cell growth at 10^-5 M; summary of the method: as §1
# HCT-116 = assay: Growth inhibition of human HCT116 cells assessed tumor cell growth at 10^-5 M; summary of the method: as §1
# HCT-15 = assay: Growth inhibition of human HCT15 cells assessed tumor cell growth at 10^-5 M; summary of the method: as §1
# HT-29 = assay: Growth inhibition of human HT-29 cells assessed tumor cell growth at 10^-5 M; summary of the method: as §1
# KM12 = assay: Growth inhibition of human KM12 cells assessed tumor cell growth at 10^-5 M; summary of the method: as §1
# SW-620 = assay: Growth inhibition of human SW620 cells assessed tumor cell growth at 10^-5 M; summary of the method: as §2
# SF-268 = assay: Growth inhibition of human SF268 cells assessed tumor cell growth at 10^-5 M; summary of the method: as §1
# SF-295 = assay: Growth inhibition of human SF295 cells assessed tumor cell growth at 10^-5 M; summary of the method: as §1
# SF-539 = assay: Growth inhibition of human SF539 cells assessed tumor cell growth at 10^-5 M; summary of the method: as §1
# SNB-19 = assay: Growth inhibition of human SNB19 cells assessed tumor cell growth at 10^-5 M; summary of the method: as §2
# SNB-75 = assay: Growth inhibition of human SNB75 cells assessed tumor cell growth at 10^-5 M; summary of the method: as §2
# U-251 = assay: Growth inhibition of human U251 cells assessed tumor cell growth at 10^-5 M; summary of the method: as §2
# LOX IMVI = assay: Growth inhibition of human LOXIMVI cells assessed tumor cell growth at 10^-5 M; summary of the method: as §1
# Malme-3M = assay: Growth inhibition of human MALME-3M cells assessed tumor cell growth at 10^-5 M; summary of the method: as §1
# M14 = assay: Growth inhibition of human M14 cells assessed tumor cell growth at 10^-5 M; summary of the method: as §1
# MDA-MB-435 = assay: Growth inhibition of human MDA-MB-435 cells assessed tumor cell growth at 10^-5 M; summary of the method: as §1
# SK-MEL-2 = assay: Growth inhibition of human SK-MEL-2 cells assessed tumor cell growth at 10^-5 M; summary of the method: as §1
# SK-MEL-28 = assay: Growth inhibition of human SK-MEL-28 cells assessed tumor cell growth at 10^-5 M; summary of the method: as §1
# SK-MEL-5 = assay: Growth inhibition of human SK-MEL-5 cells assessed tumor cell growth at 10^-5 M; summary of the method: as §1
# UACC-62 = assay: Growth inhibition of human UACC62 cells assessed tumor cell growth at 10^-5 M; summary of the method: as §2
# IGROV-1 = assay: Growth inhibition of human IGROV1 cells assessed tumor cell growth at 10^-5 M; summary of the method: as §1
# OVCAR-3 = assay: Growth inhibition of human OVCAR3 cells assessed tumor cell growth at 10^-5 M; summary of the method: as §1
# OVCAR-4 = assay: Growth inhibition of human OVCAR4 cells assessed tumor cell growth at 10^-5 M; summary of the method: as §1
# OVCAR-5 = assay: Growth inhibition of human OVCAR5 cells assessed tumor cell growth at 10^-5 M; summary of the method: as §1
# OVCAR-8 = assay: Growth inhibition of human OVCAR8 cells assessed tumor cell growth at 10^-5 M; summary of the method: as §1
# NCI/ADR-RES = assay: Growth inhibition of human NCI/ADR-RES cells assessed tumor cell growth at 10^-5 M; summary of the method: as §1
# SK-OV-3 = assay: Growth inhibition of human SKOV3 cells assessed tumor cell growth at 10^-5 M; summary of the method: as §1
# 786-0 = assay: Growth inhibition of human 786-0 cells assessed tumor cell growth at 10^-5 M; summary of the method: as §1
# A498 = assay: Growth inhibition of human A498 cells assessed tumor cell growth at 10^-5 M; summary of the method: as §1
# ACHN = assay: Growth inhibition of human ACHN cells assessed tumor cell growth at 10^-5 M; summary of the method: as §1
# CAKI-1 = assay: Growth inhibition of human Caki1 cells assessed tumor cell growth at 10^-5 M; summary of the method: as §1
# RXF 393 = assay: Growth inhibition of human RXF393 cells assessed tumor cell growth at 10^-5 M; summary of the method: as §1
# SN12C = assay: Growth inhibition of human SN12C cells assessed tumor cell growth at 10^-5 M; summary of the method: as §1
# TK-10 = assay: Growth inhibition of human TK10 cells assessed tumor cell growth at 10^-5 M; summary of the method: as §2
# UO-31 = assay: Growth inhibition of human UO31 cells assessed tumor cell growth at 10^-5 M; summary of the method: as §2
# PC-3 = assay: Growth inhibition of human PC3 cells assessed tumor cell growth at 10^-5 M; summary of the method: as §1
# DU-145 = assay: Growth inhibition of human DU145 cells assessed tumor cell growth at 10^-5 M; summary of the method: as §1
# MCF7 = assay: Growth inhibition of human MCF7 cells assessed tumor cell growth at 10^-5 M; summary of the method: as §1
# MDA-MB-231 = assay: Growth inhibition of human MDA-MB-231 cells assessed tumor cell growth at 10^-5 M; summary of the method: as §1
# [2] = Growth inhibition of human Hs 578T cells assessed tumor cell growth at 10^-5 M; summary of the method: as §1
# T47D = assay: Growth inhibition of human T47D cells assessed tumor cell growth at 10^-5 M; summary of the method: as §2
# MDA-MB-468 = assay: Growth inhibition of human MDA-MB-468 cells assessed tumor cell growth at 10^-5 M; summary of the method: as §1
smiles,measurement,setting,value
Cc1ccc(S(=O)(=O)N2C(=O)/C(=C\c3cn(S(=O)(=O)c4ccc(C)cc4)c4ccccc34)c3ccccc32)cc1,Activity,HL-60(TB),85.6%
same,Activity,K562,83.9%
same,Activity,MOLT-4,90.4%
same,Activity,[1],92.6%
same,Activity,SR,70.4%
same,Activity,A549,87.4%
same,Activity,EKVX,99.9%
same,Activity,HOP-62,80.2%
same,Activity,NCI-H226,97.5%
same,Activity,NCI-H23,96.5%
same,Activity,NCI-H322M,102.4%
same,Activity,NCI-H460,93.2%
same,Activity,NCI-H522,49.7%
same,Activity,COLO 205,107.3%
same,Activity,HCT-116,83.1%
same,Activity,HCT-15,97.4%
same,Activity,HT-29,90%
same,Activity,KM12,103.9%
same,Activity,SW-620,94.8%
same,Activity,SF-268,84.9%
same,Activity,SF-295,91.8%
same,Activity,SF-539,88%
same,Activity,SNB-19,82.9%
same,Activity,SNB-75,40.2%
same,Activity,U-251,76.2%
same,Activity,LOX IMVI,82.3%
same,Activity,Malme-3M,97.7%
same,Activity,M14,100.7%
same,Activity,MDA-MB-435,109.2%
same,Activity,SK-MEL-2,68.1%
same,Activity,SK-MEL-28,100.5%
same,Activity,SK-MEL-5,98.1%
same,Activity,UACC-62,82.1%
same,Activity,IGROV-1,105%
same,Activity,OVCAR-3,107.8%
same,Activity,OVCAR-4,100.5%
same,Activity,OVCAR-5,96.2%
same,Activity,OVCAR-8,76%
same,Activity,NCI/ADR-RES,95.6%
same,Activity,SK-OV-3,81%
same,Activity,786-0,71.2%
same,Activity,A498,96.8%
same,Activity,ACHN,91.3%
same,Activity,CAKI-1,89.6%
same,Activity,RXF 393,77%
same,Activity,SN12C,98.9%
same,Activity,TK-10,65.5%
same,Activity,UO-31,77.1%
same,Activity,PC-3,71.7%
same,Activity,DU-145,100%
same,Activity,MCF7,93.9%
same,Activity,MDA-MB-231,84.2%
same,Activity,[2],74.8%
same,Activity,T47D,94.8%
same,Activity,MDA-MB-468,103.8%
O=C1/C(=C\c2cn(Cc3ccccc3)c3ccccc23)c2ccccc2N1Cc1ccccc1,Activity,HL-60(TB),103.6%
same,Activity,K562,95.2%
same,Activity,MOLT-4,98.9%
same,Activity,[1],76.9%
same,Activity,SR,96.6%
same,Activity,A549,81.6%
same,Activity,EKVX,85.2%
same,Activity,HOP-62,90.9%
same,Activity,NCI-H23,88.6%
same,Activity,NCI-H322M,103.8%
same,Activity,NCI-H460,88.6%
same,Activity,NCI-H522,31.8%
same,Activity,COLO 205,89.8%
same,Activity,HCT-116,64.7%
same,Activity,HCT-15,77.7%
same,Activity,HT-29,90%
same,Activity,KM12,87.9%
same,Activity,SW-620,97.1%
same,Activity,SF-268,92.3%
same,Activity,SF-295,108.8%
same,Activity,SF-539,94.7%
same,Activity,SNB-19,106.1%
same,Activity,SNB-75,89.5%
same,Activity,U-251,92.9%
same,Activity,LOX IMVI,84%
same,Activity,Malme-3M,121.4%
same,Activity,M14,96.6%
same,Activity,MDA-MB-435,110.5%
same,Activity,SK-MEL-2,86.4%
same,Activity,SK-MEL-28,104.8%
same,Activity,SK-MEL-5,84.4%
same,Activity,UACC-62,82.6%
same,Activity,IGROV-1,66.8%
same,Activity,OVCAR-3,84.3%
same,Activity,OVCAR-4,84.4%
same,Activity,OVCAR-5,106.7%
same,Activity,OVCAR-8,88.9%
same,Activity,NCI/ADR-RES,92%
same,Activity,SK-OV-3,92.4%
same,Activity,786-0,99.1%
same,Activity,A498,96.6%
same,Activity,ACHN,85.4%
same,Activity,CAKI-1,72%
same,Activity,RXF 393,73.5%
same,Activity,SN12C,104%
same,Activity,TK-10,85.3%
same,Activity,UO-31,82.3%
same,Activity,PC-3,80.8%
same,Activity,DU-145,100.2%
same,Activity,MCF7,3.6%
same,Activity,MDA-MB-231,100.6%
same,Activity,[2],96%
same,Activity,T47D,57%
same,Activity,MDA-MB-468,46.6%
